Results as given in ChEMBL document CHEMBL1132346, “New type of febrifugine analogues, bearing a quinolizidine moiety, show potent antimalarial activity against Plasmodium malaria parasite” (J Med Chem, 1999).
Several values for one entry are separate records, joined by “and”; a condition that tells them apart may be missing. Identical values can stand only once.

Key:
Mus musculus [1] = assay: Compound was tested for antimalarial activity against mice (Mus musculus) malaria parasite Plasmodium berghei in vivo and the samples were administarted intraperitoneally.; assay type: functional; settings: for ED50: ip
Plasmodium falciparum [2] = assay: In vitro antimalarial activity against chloroquine-sensitive Plasmodium falciparum FCR3; assay type: functional, organism-based
Plasmodium falciparum [3] = assay: In vitro antimalarial activity against chloroquine-resistant Plasmodium falciparum K1; assay type: functional, organism-based
FM3A = assay: Compound was tested for cytotoxicity against FM3A mouse mammary cells.; assay type: functional, cell-based
[4] = Selectivity is the ratio of antimalarial activity and cytotoxicity; assay type: functional
Method in brief: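 Ratio of antimalarial activity to cytotoxicity, with cytotoxicity measured against FM3A mouse mammary cells.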

Mus musculus [5] = assay: Compound was tested for antimalarial activity against mice (Mus musculus) malaria parasite Plasmodium berghei in vivo mice (Mus musculus) and the samples were administarted intraperitoneally.; assay type: functional
Plasmodium berghei = assay: In vivo antimalarial activity against Plasmodium berghei infected mice (Mus musculus) by intraperitoneal dose; assay type: functional

Structure (SMILES) | ED90 (Mus musculus [1]) | ED50 (Mus musculus [1]) | EC50 (Plasmodium falciparum [2]) | EC50 (Plasmodium falciparum [3]) | EC50 (FM3A) | Selectivity [4] | ED90 (Mus musculus [5]) | ED90 (Plasmodium berghei) | ED50 (Plasmodium berghei; ip)
CC1(C)[C@@H](n2cnc3ccccc3c2=O)C(=O)C[C@@H]2[C@@H](O)CCCN21 | 19.4 µM/kg | 7.3 µmol/kg | 1.6 nM | 3 nM | 380 nM | 238 and 127 |  |  | 
O=c1c2ccccc2ncn1CC1(O)C[C@@H]2NCCC[C@@H]2O1 (some centres undefined) [ISOFEBRIFUGINE] |  |  | 3.4 nM | 1.8 nM | 180 nM | 53 and 100 | 5 µM/kg |  | 
CC1(C)[C@H](n2cnc3ccccc3c2=O)C(=O)C[C@H]2[C@@H](O)CCCN21 |  | 76 µmol/kg | 2.8 nM | 4.2 nM | 2400 nM | 857 and 571 |  |  | 
C[C@@H]1CC[C@H]2[C@@H](C)C(=O)O[C@@H]3O[C@@]4(C)CC[C@@H]1[C@]32OO4 [ARTEMISININ] |  |  |  |  |  |  |  | 46 µM/kg | 17.7 µmol/kg
O=C(C[C@@H]1NCCC[C@H]1O)Cn1cnc2ccccc2c1=O (single isomer, unassigned) [FEBRIFUGINE] | 5 µM/kg | 1 µmol/kg | 0.7 nM | 1.2 nM | 170 nM | 243 and 142 |  |  | 
CCN(CC)CCCC(C)Nc1ccnc2cc(Cl)ccc12 (centres undefined) [CHLOROQUINE] | 9.4 µM/kg | 4.7 µmol/kg | 18 nM | 130 nM | 32000 nM |  |  |  | 
